From the M2OR odorant receptor database
Changes are numbered by the printed parent chain.

How the values were obtained:
Details in all cases: stereoisomer not certain
[1] = biological target: T1, OR4S2 (Homo sapiens) (UniProt Q8NH73)
T1 sequence (whole entry): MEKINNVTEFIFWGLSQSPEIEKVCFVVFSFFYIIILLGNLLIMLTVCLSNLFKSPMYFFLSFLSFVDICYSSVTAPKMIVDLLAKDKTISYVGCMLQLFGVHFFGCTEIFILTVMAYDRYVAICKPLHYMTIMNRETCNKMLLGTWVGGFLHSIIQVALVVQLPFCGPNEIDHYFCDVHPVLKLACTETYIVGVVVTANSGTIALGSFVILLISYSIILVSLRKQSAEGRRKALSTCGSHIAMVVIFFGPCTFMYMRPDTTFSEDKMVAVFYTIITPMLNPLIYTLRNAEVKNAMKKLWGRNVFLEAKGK
Summary of the method: (§1)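 Each entry records the cell line, G-protein, co-transfected protein and tags used. Methods varied with the source, often transient luciferase assays in mammalian cell lines. A receptor–molecule pair is called responsive (active) if the original authors judged its signal statistically different from baseline and non-responsive (inactive) otherwise.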

[2] = biological target: T2, OR4X1 (Homo sapiens) (UniProt Q8NH49)
T2 sequence (whole entry): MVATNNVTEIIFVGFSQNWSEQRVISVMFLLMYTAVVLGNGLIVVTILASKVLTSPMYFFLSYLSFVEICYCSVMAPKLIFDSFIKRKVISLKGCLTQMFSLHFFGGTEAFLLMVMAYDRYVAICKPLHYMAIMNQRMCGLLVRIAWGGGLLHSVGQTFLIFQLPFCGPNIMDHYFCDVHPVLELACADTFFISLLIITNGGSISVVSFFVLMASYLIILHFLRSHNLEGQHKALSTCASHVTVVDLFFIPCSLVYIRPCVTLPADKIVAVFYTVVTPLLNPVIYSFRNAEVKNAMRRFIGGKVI
Summary of the method: as §1

[3] = biological target: T3, OR4X2 (Homo sapiens) (UniProt Q8NGF9)
T3 sequence (whole entry): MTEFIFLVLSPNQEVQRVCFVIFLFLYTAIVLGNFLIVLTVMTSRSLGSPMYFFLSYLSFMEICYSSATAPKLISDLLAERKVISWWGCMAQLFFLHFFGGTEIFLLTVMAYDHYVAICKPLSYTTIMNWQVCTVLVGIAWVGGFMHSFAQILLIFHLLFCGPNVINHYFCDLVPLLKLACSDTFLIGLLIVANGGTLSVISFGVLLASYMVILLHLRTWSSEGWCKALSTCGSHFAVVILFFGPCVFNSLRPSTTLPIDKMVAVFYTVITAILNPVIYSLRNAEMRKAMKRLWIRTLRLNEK
Summary of the method: as §1

[4] = biological target: T4, OR51A2 (Homo sapiens) (UniProt Q8NGJ7)
T4 sequence (whole entry): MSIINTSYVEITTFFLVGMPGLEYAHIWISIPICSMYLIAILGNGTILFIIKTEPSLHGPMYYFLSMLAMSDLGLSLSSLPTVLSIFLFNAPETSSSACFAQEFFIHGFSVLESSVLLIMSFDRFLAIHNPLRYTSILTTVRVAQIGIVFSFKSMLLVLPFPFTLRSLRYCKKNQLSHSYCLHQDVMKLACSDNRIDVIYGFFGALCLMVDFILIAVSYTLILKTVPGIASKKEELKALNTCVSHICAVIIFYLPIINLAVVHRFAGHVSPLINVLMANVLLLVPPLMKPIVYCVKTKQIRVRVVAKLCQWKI
Summary of the method: as §1

[5] = biological target: T5, OR51A4 (Homo sapiens) (UniProt Q8NGJ6)
T5 sequence (whole entry): T4 sequence (whole entry) with G59E, T94I, S97N, S167N, P227L, E235Q, G267R, M288T, K289N, W311R
Summary of the method: as §1

[6] = biological target: T6, OR51A7 (Homo sapiens) (UniProt Q8NH64)
T6 sequence (whole entry): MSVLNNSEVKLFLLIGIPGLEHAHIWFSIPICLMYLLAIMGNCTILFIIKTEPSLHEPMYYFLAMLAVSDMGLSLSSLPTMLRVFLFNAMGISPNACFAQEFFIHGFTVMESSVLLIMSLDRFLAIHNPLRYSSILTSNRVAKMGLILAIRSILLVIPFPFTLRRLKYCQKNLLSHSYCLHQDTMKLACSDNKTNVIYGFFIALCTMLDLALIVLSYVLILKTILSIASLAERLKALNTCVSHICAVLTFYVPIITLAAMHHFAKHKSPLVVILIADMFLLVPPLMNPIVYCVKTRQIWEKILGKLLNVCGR
Summary of the method: as §1

[7] = biological target: T7, OR51B2 (Homo sapiens) (UniProt Q9Y5P1)
T7 sequence (whole entry): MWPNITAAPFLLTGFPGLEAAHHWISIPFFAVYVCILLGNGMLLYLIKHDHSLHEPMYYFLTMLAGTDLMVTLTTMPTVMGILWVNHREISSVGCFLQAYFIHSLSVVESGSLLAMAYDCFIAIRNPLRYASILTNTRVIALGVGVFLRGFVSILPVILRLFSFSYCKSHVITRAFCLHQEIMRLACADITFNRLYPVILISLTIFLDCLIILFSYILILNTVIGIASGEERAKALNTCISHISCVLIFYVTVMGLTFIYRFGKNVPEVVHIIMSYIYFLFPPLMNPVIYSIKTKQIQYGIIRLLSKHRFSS
Summary of the method: as §1

[8] = biological target: T8, OR51B4 (Homo sapiens) (UniProt Q9Y5P0)
T8 sequence (whole entry): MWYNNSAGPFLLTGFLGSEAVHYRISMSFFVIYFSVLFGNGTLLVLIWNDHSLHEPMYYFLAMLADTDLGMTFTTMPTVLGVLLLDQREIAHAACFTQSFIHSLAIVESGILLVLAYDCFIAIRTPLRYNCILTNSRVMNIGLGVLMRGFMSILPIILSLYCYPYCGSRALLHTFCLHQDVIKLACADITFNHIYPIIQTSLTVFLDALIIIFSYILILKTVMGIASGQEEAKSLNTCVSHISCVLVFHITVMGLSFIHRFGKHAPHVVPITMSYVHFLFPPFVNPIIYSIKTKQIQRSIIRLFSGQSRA
Summary of the method: as §1

[9] = biological target: T9, OR51B5 (Homo sapiens) (UniProt Q9H339)
T9 sequence (whole entry): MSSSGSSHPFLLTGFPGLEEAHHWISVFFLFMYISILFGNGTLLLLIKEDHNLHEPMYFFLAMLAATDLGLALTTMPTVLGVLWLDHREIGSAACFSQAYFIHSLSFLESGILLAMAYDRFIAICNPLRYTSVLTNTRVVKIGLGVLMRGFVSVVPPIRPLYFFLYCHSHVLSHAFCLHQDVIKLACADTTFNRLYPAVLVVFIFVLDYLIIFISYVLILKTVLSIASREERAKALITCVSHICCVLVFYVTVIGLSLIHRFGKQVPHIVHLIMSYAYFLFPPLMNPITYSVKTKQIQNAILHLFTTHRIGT
Summary of the method: as §1

[10] = biological target: T10, OR51B6 (Homo sapiens) (UniProt Q9H340)
T10 sequence (whole entry): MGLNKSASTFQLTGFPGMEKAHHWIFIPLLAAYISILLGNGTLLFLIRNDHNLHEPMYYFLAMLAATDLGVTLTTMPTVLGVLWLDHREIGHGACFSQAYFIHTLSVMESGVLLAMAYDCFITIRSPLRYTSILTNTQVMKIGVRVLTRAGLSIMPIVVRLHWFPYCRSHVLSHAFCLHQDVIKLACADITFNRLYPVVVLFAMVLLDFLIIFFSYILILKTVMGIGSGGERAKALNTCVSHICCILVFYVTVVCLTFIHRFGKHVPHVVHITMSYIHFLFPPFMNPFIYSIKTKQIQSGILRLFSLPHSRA
Summary of the method: as §1

[11] = biological target: T11, OR51D1 (Homo sapiens) (UniProt Q8NGF3)
T11 sequence (whole entry): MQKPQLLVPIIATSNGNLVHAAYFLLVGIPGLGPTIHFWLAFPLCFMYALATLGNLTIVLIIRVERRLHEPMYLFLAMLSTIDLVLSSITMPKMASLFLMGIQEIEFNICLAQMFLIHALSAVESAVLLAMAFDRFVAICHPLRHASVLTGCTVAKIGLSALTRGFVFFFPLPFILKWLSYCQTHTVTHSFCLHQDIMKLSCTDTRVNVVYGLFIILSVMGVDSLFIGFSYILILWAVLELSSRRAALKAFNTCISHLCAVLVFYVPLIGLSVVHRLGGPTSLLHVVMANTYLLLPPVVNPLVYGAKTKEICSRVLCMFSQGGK
Summary of the method: as §1

[12] = biological target: T12, OR51E2 (Homo sapiens) (UniProt Q9H255)
T12 sequence (whole entry): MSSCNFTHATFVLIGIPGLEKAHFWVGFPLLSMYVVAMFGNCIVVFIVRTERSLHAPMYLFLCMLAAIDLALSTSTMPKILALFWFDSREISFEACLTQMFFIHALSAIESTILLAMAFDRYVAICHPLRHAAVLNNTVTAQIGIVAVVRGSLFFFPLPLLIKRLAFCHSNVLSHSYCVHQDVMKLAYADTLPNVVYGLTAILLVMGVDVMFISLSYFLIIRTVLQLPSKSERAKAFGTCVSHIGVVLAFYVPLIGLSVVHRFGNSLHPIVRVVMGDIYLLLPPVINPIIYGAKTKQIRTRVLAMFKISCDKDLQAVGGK
Summary of the method: as §1

[13] = biological target: T13, OR51F1 (Homo sapiens) (UniProt A6NGY5)
T13 sequence (whole entry): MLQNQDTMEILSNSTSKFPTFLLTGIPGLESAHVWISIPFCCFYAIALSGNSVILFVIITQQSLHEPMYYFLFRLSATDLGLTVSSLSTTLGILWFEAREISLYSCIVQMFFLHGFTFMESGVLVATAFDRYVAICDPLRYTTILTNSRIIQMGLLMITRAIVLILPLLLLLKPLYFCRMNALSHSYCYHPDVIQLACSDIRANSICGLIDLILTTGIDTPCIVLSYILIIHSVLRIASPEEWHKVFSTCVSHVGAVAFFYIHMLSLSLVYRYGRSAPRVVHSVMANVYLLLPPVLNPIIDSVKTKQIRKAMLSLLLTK
Summary of the method: as §1

[14] = biological target: T14, OR51F2 (Homo sapiens) (UniProt Q8NH61)
T14 sequence (whole entry): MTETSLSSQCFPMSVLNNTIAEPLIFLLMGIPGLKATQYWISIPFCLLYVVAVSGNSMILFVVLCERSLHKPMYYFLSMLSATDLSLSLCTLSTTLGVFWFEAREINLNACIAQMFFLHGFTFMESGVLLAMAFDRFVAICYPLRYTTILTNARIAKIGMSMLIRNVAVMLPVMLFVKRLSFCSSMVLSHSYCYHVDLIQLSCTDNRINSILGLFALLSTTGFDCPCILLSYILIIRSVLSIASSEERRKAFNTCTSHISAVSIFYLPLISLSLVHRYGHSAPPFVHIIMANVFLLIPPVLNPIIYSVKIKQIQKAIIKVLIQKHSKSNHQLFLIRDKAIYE
Summary of the method: as §1

[15] = biological target: T15, OR51G1 (Homo sapiens) (UniProt Q8NGK1)
T15 sequence (whole entry): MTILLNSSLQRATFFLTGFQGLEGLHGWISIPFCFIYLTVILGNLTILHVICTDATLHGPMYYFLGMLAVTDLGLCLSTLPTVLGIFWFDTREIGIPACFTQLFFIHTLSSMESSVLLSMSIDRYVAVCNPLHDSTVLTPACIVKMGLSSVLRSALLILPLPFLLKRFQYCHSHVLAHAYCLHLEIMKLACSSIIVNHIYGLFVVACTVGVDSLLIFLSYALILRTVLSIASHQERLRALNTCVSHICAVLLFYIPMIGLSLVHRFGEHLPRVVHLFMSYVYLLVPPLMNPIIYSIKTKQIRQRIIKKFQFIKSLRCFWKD
Summary of the method: as §1

[16] = biological target: T16, OR51G2 (Homo sapiens) (UniProt Q8NGK0)
T16 sequence (whole entry): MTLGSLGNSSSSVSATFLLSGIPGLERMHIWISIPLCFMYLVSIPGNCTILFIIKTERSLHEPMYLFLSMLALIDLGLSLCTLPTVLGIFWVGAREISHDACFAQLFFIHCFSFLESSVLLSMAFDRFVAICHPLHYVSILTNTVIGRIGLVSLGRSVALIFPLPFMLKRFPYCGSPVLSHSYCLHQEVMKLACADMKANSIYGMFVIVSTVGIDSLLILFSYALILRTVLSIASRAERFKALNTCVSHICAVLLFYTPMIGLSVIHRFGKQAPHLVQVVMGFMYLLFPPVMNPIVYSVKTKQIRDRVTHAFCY
Summary of the method: as §1

[17] = biological target: OR51H1 (Homo sapiens) (UniProt Q8NH63)
Chain of OR51H1 (Homo sapiens) (Q8NH63 whole entry): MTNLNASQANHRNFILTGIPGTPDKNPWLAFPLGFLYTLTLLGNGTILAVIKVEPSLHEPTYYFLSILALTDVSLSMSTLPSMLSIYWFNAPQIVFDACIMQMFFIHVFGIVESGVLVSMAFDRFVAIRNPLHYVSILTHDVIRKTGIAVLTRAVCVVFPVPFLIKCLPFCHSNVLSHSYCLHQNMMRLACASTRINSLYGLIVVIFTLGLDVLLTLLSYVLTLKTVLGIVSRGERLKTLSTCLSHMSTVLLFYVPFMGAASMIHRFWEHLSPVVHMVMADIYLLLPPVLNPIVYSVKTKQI
Summary of the method: as §1

[18] = biological target: T17, OR51I1 (Homo sapiens) (UniProt Q9H343)
T17 sequence (whole entry): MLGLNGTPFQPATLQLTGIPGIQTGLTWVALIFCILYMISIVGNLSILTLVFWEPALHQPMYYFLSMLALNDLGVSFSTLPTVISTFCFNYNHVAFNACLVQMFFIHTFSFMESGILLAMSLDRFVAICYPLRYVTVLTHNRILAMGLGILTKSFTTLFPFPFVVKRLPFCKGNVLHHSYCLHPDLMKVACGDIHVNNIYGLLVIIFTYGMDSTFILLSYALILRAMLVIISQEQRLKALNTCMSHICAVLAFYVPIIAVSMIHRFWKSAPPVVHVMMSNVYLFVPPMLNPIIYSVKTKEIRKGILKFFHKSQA
Summary of the method: as §1

[19] = biological target: T18, OR51E1 (Homo sapiens) (UniProt Q8TCB6)
T18 sequence (whole entry): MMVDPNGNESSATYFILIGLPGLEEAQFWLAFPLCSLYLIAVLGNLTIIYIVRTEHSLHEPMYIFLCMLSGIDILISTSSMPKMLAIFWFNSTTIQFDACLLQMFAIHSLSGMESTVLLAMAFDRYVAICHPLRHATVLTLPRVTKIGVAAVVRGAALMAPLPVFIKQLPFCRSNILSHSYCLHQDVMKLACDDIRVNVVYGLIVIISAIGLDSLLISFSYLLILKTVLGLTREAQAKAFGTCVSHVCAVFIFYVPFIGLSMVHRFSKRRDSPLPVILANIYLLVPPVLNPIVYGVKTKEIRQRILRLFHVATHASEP
Summary of the method: as §1

Measured: odorant receptor agonist call

CC1CCCCCCCCCCCCC(=O)C1 (configuration not stated)
not listed: [19]
inactive: all other assays above

CCCCCCCC(=O)OCC
inactive: [9]

CC1=NC(C)C(C)S1 (configuration not stated)
not listed: [13] | [17]
inactive: all other assays above

C=C(C)C1CC=C(C)CC1 (configuration not stated)
inactive: [9]
